The source made the active and inactive calls. No cut-off for these calls is given here.
Experiments:
[1] = target: T1, Protein cereblon/Fibroblast growth factor receptor 2 (Homo sapiens, UniProt P21802+Q96SW2); test: PROTAC activity at CRBN/FGFR2 in human KATO III stomach cancer cell line assessed as FGFR2 degradation by measuring FGFR2 expression level at 15 uM measured for 6 hrs by Western blotting analysis; type: cell-based
Target sequence in this assay (P21802 22-821 limits assumed): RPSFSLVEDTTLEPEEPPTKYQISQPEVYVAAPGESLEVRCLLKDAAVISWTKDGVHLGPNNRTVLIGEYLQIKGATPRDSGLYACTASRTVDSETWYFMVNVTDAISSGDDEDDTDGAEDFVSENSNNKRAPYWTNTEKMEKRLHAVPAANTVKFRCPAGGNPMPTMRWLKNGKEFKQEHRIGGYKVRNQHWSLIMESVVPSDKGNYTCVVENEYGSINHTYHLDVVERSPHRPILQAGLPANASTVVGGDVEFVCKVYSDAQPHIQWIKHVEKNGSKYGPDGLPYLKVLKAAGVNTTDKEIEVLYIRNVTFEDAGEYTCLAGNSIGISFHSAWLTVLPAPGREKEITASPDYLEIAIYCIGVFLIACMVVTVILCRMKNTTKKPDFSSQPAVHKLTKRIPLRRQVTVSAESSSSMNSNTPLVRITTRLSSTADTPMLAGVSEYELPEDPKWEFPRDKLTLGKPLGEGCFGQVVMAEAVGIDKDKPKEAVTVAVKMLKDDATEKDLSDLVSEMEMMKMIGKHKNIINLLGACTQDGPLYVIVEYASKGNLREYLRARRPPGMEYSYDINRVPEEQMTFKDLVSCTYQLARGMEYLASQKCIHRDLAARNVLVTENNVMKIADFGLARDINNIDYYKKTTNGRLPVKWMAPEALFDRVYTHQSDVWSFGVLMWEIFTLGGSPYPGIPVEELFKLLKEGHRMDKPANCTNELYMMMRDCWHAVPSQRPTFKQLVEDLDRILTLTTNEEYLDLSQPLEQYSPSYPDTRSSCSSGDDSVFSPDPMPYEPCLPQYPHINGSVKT
Target sequence in this assay (Q96SW2 whole entry partner): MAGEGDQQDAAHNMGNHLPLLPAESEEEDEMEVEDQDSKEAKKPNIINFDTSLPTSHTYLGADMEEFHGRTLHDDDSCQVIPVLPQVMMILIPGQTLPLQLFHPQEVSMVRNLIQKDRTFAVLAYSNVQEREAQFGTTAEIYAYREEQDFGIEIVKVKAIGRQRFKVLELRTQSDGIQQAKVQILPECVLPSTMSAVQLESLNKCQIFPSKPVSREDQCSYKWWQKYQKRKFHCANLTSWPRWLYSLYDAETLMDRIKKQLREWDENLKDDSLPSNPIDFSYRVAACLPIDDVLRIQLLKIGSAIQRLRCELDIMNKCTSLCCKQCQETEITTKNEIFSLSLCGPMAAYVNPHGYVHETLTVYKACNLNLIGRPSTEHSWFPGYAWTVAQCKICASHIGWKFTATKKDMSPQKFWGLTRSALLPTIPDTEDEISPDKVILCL

[2] = target: T1, Protein cereblon/Fibroblast growth factor receptor 2; test: PROTAC activity at CRBN/FGFR2 in human KATO III stomach cancer cell line assessed as FGFR2 degradation measured for 6 hrs by immunoblot analysis; type: cell-based
Outline: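 KATO III cells treated for 6 h at the stated concentrations, added from 10 mM DMSO stocks (final DMSO below 0.5%). Cells were washed with PBS and lysed in 2× loading buffer, then run on SDS-PAGE and blotted to PVDF. Anti-FGFR2 was applied overnight at 4 °C, with ECL detection. FGFR2 was expressed as FGFR2/β-actin, normalized to DMSO-treated cells, from three independent biological experiments.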
Target sequence in this assay (P21802 22-821 limits assumed): as the sequence (P21802 22-821 limits assumed) above
Target sequence in this assay (Q96SW2 whole entry partner): as the sequence (Q96SW2 whole entry partner) above

[3] = tested on: KATO III stomach cancer cell line; test: Antiproliferative activity against human KATO III stomach cancer cell line assessed as reduction in cell viability measured for 72 hrs by celltiter-glo reagent based assay; type: functional
Outline: (§1)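 Cancer lines KATO III, SNU16, NCI-H716, NCI-H1975, MV-4-11 and HEK293T treated 72 h; antiproliferative IC50 given as mean ± s.d. from three independent biological experiments.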

SNU-16 [4] = test: Antiproliferative activity against human SNU-16 cells assessed as reduction in cell viability measured for 72 hrs by celltiter-glo reagent based assay; type: functional; conditions: SNU-16, 72 h; outline: as §1
NCI-H716 = test: Antiproliferative activity against human NCI-H716 cells assessed as reduction in cell viability measured for 72 hrs by celltiter-glo reagent based assay; type: functional; conditions: NCI-H716, 72 h; outline: as §1
NCI-H1975 = test: Antiproliferative activity against human NCI-H1975 cells assessed as reduction in cell viability measured for 72 hrs by celltiter-glo reagent based assay; type: functional; conditions: NCI-H1975, 72 h; outline: as §1
MV4-11 = test: Antiproliferative activity against human MV4-11 cells assessed as reduction in cell viability measured for 72 hrs by celltiter-glo reagent based assay; type: functional; conditions: MV4-11, 72 h; outline: as §1
[5] = Antiproliferative activity against human HEK293T cells assessed as reduction in cell viability measured for 72 hrs by celltiter-glo reagent based assay; type: toxicity, HEK-293T; outline: as §1
[6] = Oral bioavailability in mouse at 10 mg/kg; type: ADME, organism-based; conditions: in vivo
[7] = target: T1, Protein cereblon/Fibroblast growth factor receptor 2; test: PROTAC activity at CRBN/FGFR2 in human KATO III stomach cancer cell line assessed as FGFR2 degradation by measuring FGFR2 expression level at 100 to 500 nM measured for 6 hrs by Western blotting analysis; type: cell-based; conditions: dose 100-500 nM
Outline: (§2)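 KATO III cells treated 6 h across 0.5–10,000 nM (DMSO stock, final DMSO below 0.5%); FGFR2 immunoblotted, quantified as FGFR2/β-actin ratio normalized to DMSO-treated cells, three independent biological experiments; DC50 and Dmax derived from the curve.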
Target sequence in this assay (P21802 22-821 limits assumed): as the sequence (P21802 22-821 limits assumed) above
Target sequence in this assay (Q96SW2 whole entry partner): as the sequence (Q96SW2 whole entry partner) above

[8] = target: T1, Protein cereblon/Fibroblast growth factor receptor 2; test: PROTAC activity at CRBN/FGFR2 in human KATO III stomach cancer cell line assessed as FGFR2 degradation by measuring FGFR2 expression level at 500 nM measured for 6 hrs by Western blotting analysis relative to control; type: cell-based; outline: as §2
Target sequence in this assay (P21802 22-821 limits assumed): as the sequence (P21802 22-821 limits assumed) above
Target sequence in this assay (Q96SW2 whole entry partner): as the sequence (Q96SW2 whole entry partner) above

SNU-16 [9] = test: Antitumor activity against human SNU-16 cells xenografted in BALB/c nude mouse assessed as tumor growth inhibition at 20 mg/kg, po administered for 15 days and measured on day 2; type: functional; conditions: SNU-16, 48 h, time 2 day, read-out: TGI
Outline: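 Female BALB/c nude mice, 5 weeks old (20–22 g), s.c. right-flank SNU-16 implants, randomized by body weight into groups (n = 5) once tumours reached 50–100 mm3. Dosing 20 mg/kg/day intragastric in 0.5% CMC-Na for 15 d; vehicle controls. Tumour width and length measured every 2 days; tumours harvested 4 h after last dose and lysates immunoblotted for pFGFR, FGFR2, pPLCγ, pErk.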

[10] = target: T1, Protein cereblon/Fibroblast growth factor receptor 2; test: PROTAC activity at CRBN/FGFR2 in human KATO III stomach cancer cell line assessed as FGFR2 degradation by measuring FGFR2 expression level measured for 6 hrs by Western blotting analysis; type: cell-based; outline: as §2
Target sequence in this assay (P21802 whole entry): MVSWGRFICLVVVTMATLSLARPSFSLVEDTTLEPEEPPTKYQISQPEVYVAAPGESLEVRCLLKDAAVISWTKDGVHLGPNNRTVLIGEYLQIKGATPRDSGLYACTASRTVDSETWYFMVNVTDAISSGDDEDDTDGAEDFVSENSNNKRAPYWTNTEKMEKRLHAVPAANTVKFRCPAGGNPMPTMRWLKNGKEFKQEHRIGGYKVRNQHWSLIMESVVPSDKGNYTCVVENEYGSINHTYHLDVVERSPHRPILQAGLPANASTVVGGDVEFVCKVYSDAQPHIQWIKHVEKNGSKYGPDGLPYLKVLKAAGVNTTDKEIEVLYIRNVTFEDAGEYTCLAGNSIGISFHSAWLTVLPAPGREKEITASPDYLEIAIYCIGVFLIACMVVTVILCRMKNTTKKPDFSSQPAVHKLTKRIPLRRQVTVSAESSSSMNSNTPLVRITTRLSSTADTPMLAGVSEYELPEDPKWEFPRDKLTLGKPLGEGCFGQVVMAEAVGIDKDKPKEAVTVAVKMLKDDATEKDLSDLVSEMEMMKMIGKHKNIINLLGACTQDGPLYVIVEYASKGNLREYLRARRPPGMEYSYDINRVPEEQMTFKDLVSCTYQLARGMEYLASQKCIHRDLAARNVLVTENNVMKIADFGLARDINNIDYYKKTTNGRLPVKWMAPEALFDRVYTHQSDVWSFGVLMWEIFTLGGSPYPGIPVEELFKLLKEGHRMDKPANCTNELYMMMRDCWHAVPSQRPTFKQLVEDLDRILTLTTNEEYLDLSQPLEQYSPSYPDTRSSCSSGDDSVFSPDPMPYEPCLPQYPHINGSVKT
Target sequence in this assay (Q96SW2 whole entry): as the sequence (Q96SW2 whole entry partner) above

With `COc1cc(OC)c(Cl)c(NC(=O)N(C)c2cc(Nc3ccc(N4CCN(CC(=O)NCCOCCOCCNC(=O)C5CCN(c6ccc7c(c6)C(=O)N(C6CCC(=O)NC6=O)C7=O)CC5)CC4)cc3)ncn2)c1Cl` (centres undefined) the Activity [1] was “inactive”.

For `COc1cc(OC)c(Cl)c(NC(=O)N(C)c2cc(Nc3ccc(N4CCN(C(=O)C5CCN(c6ccc7c(c6)C(=O)N(C6CCC(=O)N(C)C6=O)C7=O)CC5)CC4)cc3)ncn2)c1Cl` (centres undefined), the Activity [2] was “inactive”, the IC50 [3] was 0.497 µM and the IC50 (SNU-16 [4]) was 0.108 µM. For the same molecule, the IC50 (NCI-H716) was 0.0995 µM, the IC50 (NCI-H1975) was over 10 µM and the IC50 (MV4-11) was over 10 µM. The IC50 at 72 h [5] was over 10 µM.

For `COc1cc(OC)c(Cl)c(NC(=O)N(C)c2cc(Nc3ccc(N4CCN(CC(=O)N[C@H](C(=O)N5C[C@H](O)C[C@H]5C(=O)N[C@@H](C)c5ccc(-c6scnc6C)cc5)C(C)(C)C)CC4)cc3)ncn2)c1Cl`, the bioavailability [6] was 0.2%.

In the case of `COc1cc(OC)c(Cl)c(NC(=O)N(C)c2cc(Nc3ccc(N4CCN(CC(=O)NCCNc5cccc6c5C(=O)N(C5CCC(=O)NC5=O)C6=O)CC4)cc3)ncn2)c1Cl` (centres undefined), the Activity [7] is reported as “inactive”.

`COc1cc(OC)c(Cl)c(NC(=O)N(C)c2cc(Nc3ccc(N4CCN(C(=O)CCCCCCCNc5cccc6c5C(=O)N(C5CCC(=O)NC5=O)C6=O)CC4)cc3)ncn2)c1Cl` (centres undefined) gave an Activity ([8]; DEGRADER) of 40%.

`CCN1CCN(c2ccc(Nc3cc(N(C)C(=O)Nc4c(Cl)c(OC)cc(OC)c4Cl)ncn3)cc2)CC1` [INFIGRATINIB] showed an IC50 [3] of 0.0603 µM, an IC50 (SNU-16 [4]) of 0.0954 µM and an IC50 (NCI-H716) of 0.0659 µM. It also gave an inhibition in vivo at 20 mg/kg (SNU-16 [9]) of 53.7%.

With `COc1cc(OC)c(Cl)c(NC(=O)N(C)c2cc(Nc3ccc(N4CCN(C(=O)CCCCCCCCCCCNc5cccc6c5C(=O)N(C5CCC(=O)NC5=O)C6=O)CC4)cc3)ncn2)c1Cl` (centres undefined) the Activity [7] was “inactive”.

With `COc1cc(OC)c(Cl)c(NC(=O)N(C)c2cc(Nc3ccc(N4CCN(CC(=O)NCCCCCNc5cccc6c5C(=O)N(C5CCC(=O)NC5=O)C6=O)CC4)cc3)ncn2)c1Cl` (centres undefined) the Activity [8] was 66%, the Activity ([8]; DEGRADER) was 20% and the DC50 [10] was 0.0415 µM.

Source: ChEMBL document CHEMBL5338796, “Discovery of a Selective and Orally Bioavailable FGFR2 Degrader for Treating Gastric Cancer” (J Med Chem, 2023)
